Experimental data reported in ChEMBL document CHEMBL3994584, “Identification of novel fluorescent probes preventing PrPSc replication in prion diseases” (Eur J Med Chem, 2017).

Experiment: Antiprion activity against mouse prion protein RML infected mouse ScN2a cells assessed as reduction in proteinase K-resistant PrPSc level incubated for 5 days followed by proteinase K digestion by Western blot method
Details: 120 h
Outline: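 RML-infected ScN2a cells were treated with 0.1, 1 and 10 μM for 5 days, with DMSO ≤0.1% final. Lysates (500 μg protein) were digested with 10 μg PK for 1 h at 37 °C, stopped with 2 mM PMSF and ultracentrifuged. Pellets were run on SDS-PAGE and immunoblotted with anti-PrP Fab W226, with ECL detection. Densitometry gave PK-resistant PrPSc over total PrP, with untreated set to 100%. Three independent experiments.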

Row | Compound | EC50 (read-out: EC50) [nM] | EC50 (read-out: pEC50 (converted)) [nM]
1 | COCCOc1cc(-c2ccc(-c3csc(NC(=O)C4CC4)n3)cc2)ccn1 | 1320 | 1320
2 | CN(C)c1ccncc1-c1ccc(-c2csc(NC(=O)C3CC3)n2)cc1 | 109 | 110
3 | COc1ccc(-c2csc(NC(=O)c3ccc4ccccc4n3)n2)cc1OC | 8180 | 8130
4 | Cc1ccnc(Nc2nc(-c3cc(-c4ccccc4)no3)cs2)c1 | 1270 | 1260
5 | Cc1cc(-c2ccc(-c3csc(Nc4cccc(C)n4)n3)cc2)ccn1 | 400 | 398
6 | COc1ccc(-c2csc(Nc3ccc4ccccc4c3)n2)cc1OC | 390 | 389
7 | COc1ccc(-c2csc(N(C(C)=O)c3ccc4ccccc4n3)n2)cc1OC | 81 | 81.3
8 | COc1ccc(-c2csc(Nc3ccc(C)cn3)n2)cc1OC | 790 | 794
9 | Cc1ccc(Nc2nc3c(s2)Cc2ccccc2-3)nc1 | 2440 | 2450
10 | COc1ccc(-c2csc(Nc3ccc4ccccc4n3)n2)cc1 | 340 | 339
11 | Cc1cccc(Nc2nc(-c3ccc(-c4ccnn4C)cc3)cs2)n1 | 89 | 89.1
12 | Oc1ccc(-c2csc(Nc3ccccn3)n2)cc1O | 10000 | 10000
13 | Cc1ccnc(Nc2nc(-c3ccncc3)cs2)c1 | 4950 | 5010
14 | CN1CCN(c2cccc(Nc3nc(-c4ccc(-c5ccccc5)cc4)cs3)n2)CC1 | 1180 | 1170
15 | COc1ccc(-c2csc(Nc3ccc4ccccc4n3)n2)cc1OC | 430 | 427
16 | COCCOc1ccc(-c2ccc(-c3csc(NC(=O)C4CC4)n3)cc2)cn1 | 118 | 117
17 | c1ccc2oc(-c3csc(Nc4ccc(-c5cnco5)cc4)n3)cc2c1 | 228 | 229
18 | Cc1cccc(Nc2nc(-c3ccc(-c4ccnc(OC(C)C)c4)cc3)cs2)n1 | 2840 | 2820

Row | Compound | EC50 (read-out: EC50) [nM] | EC50 (read-out: pEC50 (converted)) [nM]
19 | CN(C)c1cccc(Nc2nc(-c3ccc(-c4ccccc4)cc3)cs2)n1 | 699 | 692
20 | Cc1ccnc(Nc2nc(-c3cc(-c4ccc(Cl)cc4)no3)cs2)c1 | 850 | 851
21 | Cc1cccc(Nc2nc(-c3ccc(-c4ccnc(N5CCN(C)CC5)c4)cc3)cs2)n1 | 759 | 759
22 | c1ccc(-c2ccc(-c3csc(Nc4ccc5ccccc5n4)n3)s2)nc1 | 2010 | 2000
23 | Cc1cccc(Nc2nc(-c3ccc(-c4ccccc4)cc3)cs2)n1 | 2290 | 1260
24 | O=C(CN1CCCC1)Nc1ccc(Cc2ccc(NC(=O)CN3CCCC3)cc2)cc1 | 1350 | 1350
25 | Cc1cccc(Nc2nc(-c3ccc(N4CCOCC4)cc3)cs2)n1 | 51 | 51.3
26 | Cc1cccc(Nc2nc(-c3ccc(-c4ccc(N(C)C)nc4)cc3)cs2)n1 | 69 | 69.2
27 | O=C(Nc1nc(-c2ccc(-c3ccccc3)cc2)cs1)C1CC1 | 248 | 245
28 | Cc1cccc(Nc2nc(-c3ccc(-c4ccc[n+]([O-])c4)cc3)cs2)n1 | 203 | 204
29 | c1ccc(-c2cc(-c3csc(Nc4ccccn4)n3)on2)cc1 | 600 | 603
30 | COc1ccc(-c2csc(Nc3cccc(C)n3)n2)cc1OC | 3010 | 3020
31 | Cc1cccc(Nc2nc(-c3cc(-c4ccccc4)no3)cs2)n1 | 820 | 813
32 | Cc1ccc(Nc2nc(-c3cccc(C#N)c3)cs2)nc1 | 2290 | 2290
33 | Cc1cccc(Nc2nc(-c3ccc(-c4cc[n+]([O-])cc4)cc3)cs2)n1 | 559 | 562
34 | Cc1cccc(Nc2nc(-c3ccc(-c4ccncc4)cc3)cs2)n1 | 87 | 87.1
35 | Cc1cccc(Nc2nc(-c3ccc(O)c(O)c3)cs2)n1 | 2500 | 2510
36 | Cc1cccc(Nc2nc(-c3ccc(-c4c(C)noc4C)cc3)cs2)n1 | 2130 | 2140
